≈ marks a conversion by molar mass, not a printed value.
Tests used:
[1] = system: P. falciparum (D6); experiment: in vitro antimalarial activity, plasmodial LDH; type: cell-based, Plasmodium falciparum; details: Plasmodium falciparum, D6, 72 h, read-out: P. falciparum (D6) IC50
[2] = system: P. falciparum (W2); experiment: in vitro antimalarial activity, plasmodial LDH; type: cell-based, Plasmodium falciparum; details: Plasmodium falciparum, W2, 72 h, read-out: P. falciparum (W2) IC50, CQ-resistant W2 strain, 72 h
In short: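 P. falciparum-infected erythrocytes (2% parasitemia, 2% hematocrit) in RPMI 1640 with 10% human serum and 60 μg/mL amikacin. Exposed to test compound dilutions for 72 h at 37 °C under 90% N2/5% O2/5% CO2. LDH measured with Malstat reagent (30 min, room temperature), then NBT/PES for 1 h in the dark, stopped with 5% acetic acid, read at 650 nm. IC50 from dose-response curves.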

[3] = system: SK-MEL, KB, BT-549, SK-OV-3, VERO and LLC-PK1 cells; experiment: cytotoxicity, neutral red uptake assay; type: cell-based, mammalian; details: highest test concentration 4760 ng/mL
In short: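 Cells seeded at 25 000/well and allowed 24 h to reach confluence. Test compound was then added and incubated 48 h. Viable cells were counted by a modified neutral red uptake method. The panel was four human cancer lines and two noncancerous mammalian kidney lines. Doxorubicin served as positive control and DMSO as negative control.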

[4] = system: L. donovani promastigotes; experiment: in vitro antileishmanial activity, alamarBlue assay; type: cell-based, Leishmania donovani; details: Leishmania donovani, 48 h; for IC50: read-out: L. donovani IC50, promastigotes, 48 h; for IC90: read-out: L. donovani IC90, promastigotes, 48 h
[5] = system: C. albicans ATCC90028; experiment: in vitro antifungal activity; type: cell-based, Candida albicans; details: Candida albicans; for IC50: ATCC90028, read-out: C. albicans IC50; for MFC: ATCC90028, read-out: C. albicans MFC; for MIC: ATCC90028, read-out: C. albicans MIC
In short: (§1)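 Modified NCCLS broth method in Sabouraud dextrose. Inoculum set by OD630 to 1.5 × 10^3 CFU/mL. Test compound serially diluted in 20% DMSO/saline, duplicate wells, up to 20 μg/mL. Incubated 70–74 h at 35 °C; 530 nm read before and after. IC50 is 50% growth inhibition; MIC is no detectable growth. MFC from clear wells subcultured on agar. Amphotericin B control.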

[6] = system: C. neoformans ATCC90113; experiment: in vitro antifungal activity; type: cell-based, Cryptococcus neoformans; details: Cryptococcus neoformans; for IC50: ATCC90113, read-out: C. neoformans IC50; for MFC: ATCC90113, read-out: C. neoformans MFC; for MIC: ATCC90113, read-out: C. neoformans MIC
In short: as §1

[7] = system: A. fumigatus ATCC 90906; experiment: in vitro antifungal activity; type: cell-based, Aspergillus fumigatus; details: Aspergillus fumigatus; for IC50: ATCC90906, read-out: A. fumigatus IC50; for MFC: ATCC90906, read-out: A. fumigatus MFC; for MIC: ATCC90906, read-out: A. fumigatus MIC
In short: as §1

[8] = system: SA (ATCC29213); experiment: in vitro antibacterial activity; type: cell-based; details: Staphylococcus aureus; for IC50: ATCC29213, read-out: IC50 (concentration that affords 50% growth inhibition), SA; for MBC: ATCC29213, read-out: MBC (minimum bactericidal concentration), SA; for MIC: ATCC29213, read-out: MIC, SA
In short: (§2)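 Test compound serially diluted in 20% DMSO/saline and plated in duplicate, up to 20 μg/mL. Inoculum in cation-adjusted Mueller–Hinton broth, pH 7.3, set by OD630 to 5 × 10^5 CFU/mL. Incubated 16–20 h at 35 °C; 530 nm read before and after. IC50 is 50% growth inhibition; MIC is no detectable growth. MBC from clear wells subcultured on agar. Ciprofloxacin control.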

[9] = system: MRSA (ATCC33591); experiment: in vitro antibacterial activity; type: cell-based, methicillin-resistant Staphylococcus aureus; details: Staphylococcus aureus, ATCC33591|MRSA, read-out: MIC, MRSA
In short: as §2

[10] = system: M. intracellulare (ATCC23068); experiment: in vitro antibacterial activity, modified alamarBlue procedure; type: cell-based, Mycobacterium intracellulare; details: Mycobacterium intracellulare; for IC50: ATCC23068, read-out: IC50 (concentration that affords 50% growth inhibition), M. intracellulare; for MBC: ATCC23068, read-out: MBC (minimum bactericidal concentration), M. intracellulare; for MIC: ATCC23068, read-out: MIC, M. intracellulare
In short: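 Modified alamarBlue microplate method. Test compound serially diluted in 20% DMSO/saline, duplicate wells, up to 20 μg/mL. Inoculum 2.0 × 10^6 CFU/mL in Middlebrook 7H9 with OADC, pH 7.3, containing 5% alamarBlue. Incubated 70–74 h at 37 °C, 10% CO2; fluorescence 544ex/590em read before and after. MIC: no blue-to-pink change. MBC by subculturing blue wells on agar. Ciprofloxacin control.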

Compound	IC50 [1] [µg/mL]	IC50 [2] [µg/mL]	cytotoxicity CTX [3]	IC50 [4] [µg/mL]	IC90 [4] [µg/mL]	IC50 [5] [µg/mL]	MFC [5] [µg/mL]	MIC [5] [µg/mL]	IC50 [6] [µg/mL]	MFC [6] [µg/mL]	MIC [6] [µg/mL]	IC50 [7] [µg/mL]	MFC [7] [µg/mL]	MIC [7] [µg/mL]	IC50 [8] [µg/mL]	MBC [8] [µg/mL]	MIC [8] [µg/mL]	MIC [9] [µg/mL]	IC50 [10] [µg/mL]	MBC [10] [µg/mL]	also measured
COc1cc(NC(C)CCCN)c2nc(C(C)(C)C)ccc2c1Oc1ccc(Cl)c(Cl)c1 (stereo not drawn) [compound 55, N^4-(2-tert-Butyl-5-(3,4-dichlorophenoxy)-6-methoxyquinolin-8-yl)pentane-1,4-diamine]	0.14 (≈ 0.294 µM)	0.13 (≈ 0.273 µM)	NC (NC, not cytotoxic up to 4760 ng/mL (4.76 μg/mL))	11 (≈ 23.1 µM)	> 40	> 20	> 20	> 20	3.18 (≈ 6.67 µM)	5 (≈ 10.5 µM)	5 (≈ 10.5 µM)	> 20	> 20	> 20	5.96 (≈ 12.5 µM)	10 (≈ 21 µM)	10 (≈ 21 µM)	10 (≈ 21 µM)	9.51 (≈ 20 µM)	20 (≈ 42 µM)	MIC [10]: 20 µg/mL (≈ 42 µM)
CCCCCOc1c(OC)cc(NC(C)CCCNC(=O)C(N)CCCNC(=N)N)c2nc(C(C)(C)C)ccc12 (stereo not drawn) [compound 94, 2-Amino-N-(4-(2-tert-butyl-6-methoxy-5-(pentyloxy)quinolin-8-ylamino)pentyl)-5-guanidinopentanamide]	4.76 (≈ 8.53 µM)	4 (≈ 7.17 µM)	NC (NC, not cytotoxic up to 4760 ng/mL (4.76 μg/mL))	18 (≈ 32.3 µM)	32 (≈ 57.4 µM)	18.6 (≈ 33.4 µM)	20 (≈ 35.9 µM)	20 (≈ 35.9 µM)	1.41 (≈ 2.53 µM)	2.5 (≈ 4.48 µM)	2.5 (≈ 4.48 µM)	> 20	> 20	> 20	5.85 (≈ 10.5 µM)	20 (≈ 35.9 µM)	10 (≈ 17.9 µM)	10 (≈ 17.9 µM)	11.2 (≈ 20.1 µM)	20 (≈ 35.9 µM)	MIC [10]: 20 µg/mL (≈ 35.9 µM)
CCCCCOc1c(OC)cc(NC(C)CCCNC(=O)C(N)CC(C)C)c2nc(C(C)(C)C)ccc12 (stereo not drawn) [compound 95, 2-Amino-N-(4-(2-tert-butyl-6-methoxy-5-(pentyloxy)quinolin-8-ylamino)pentyl)-4-methylpentanamide]	3.5 (≈ 6.8 µM)	2.3 (≈ 4.47 µM)	NC (NC, not cytotoxic up to 4760 ng/mL (4.76 μg/mL))	3.5 (≈ 6.8 µM)	6.5 (≈ 12.6 µM)	18.4 (≈ 35.8 µM)	> 20	> 20	1.68 (≈ 3.26 µM)	2.5 (≈ 4.86 µM)	2.5 (≈ 4.86 µM)	> 20	> 20	> 20	2.56 (≈ 4.97 µM)	5 (≈ 9.71 µM)	5 (≈ 9.71 µM)	10 (≈ 19.4 µM)	12.6 (≈ 24.4 µM)	20 (≈ 38.9 µM)	MIC [10]: 20 µg/mL (≈ 38.9 µM)
CCCCCOc1c(OC)cc(NC(C)CCCNC(=O)C(N)C(C)CC)c2nc(C(C)(C)C)ccc12 (stereo not drawn) [compound 96, 2-Amino-N-(4-(2-tert-butyl-6-methoxy-5-(pentyloxy)quinolin-8-ylamino)pentyl)-3-methylpentanamide]	> 4.76	> 4.76	NC (NC, not cytotoxic up to 4760 ng/mL (4.76 μg/mL))	8.65 (≈ 16.8 µM)	32.6 (≈ 63.4 µM)	> 20	> 20	> 20	4.95 (≈ 9.62 µM)	10 (≈ 19.4 µM)	10 (≈ 19.4 µM)	> 20	> 20	> 20	5.35 (≈ 10.4 µM)	20 (≈ 38.9 µM)	10 (≈ 19.4 µM)	10 (≈ 19.4 µM)	12.2 (≈ 23.7 µM)	20 (≈ 38.9 µM)	MIC [10]: 20 µg/mL (≈ 38.9 µM)
CCCCCOc1c(OC)cc(NC(C)CCCNC(=O)C(N)Cc2ccccc2)c2nc(C(C)(C)C)ccc12 (stereo not drawn) [compound 97, 2-Amino-N-(4-(2-tert-butyl-6-methoxy-5-(pentyloxy)quinolin-8-ylamino)pentyl)-3-phenylpropanamide]	2.5 (≈ 4.56 µM)	1.3 (≈ 2.37 µM)	NC (NC, not cytotoxic up to 4760 ng/mL (4.76 μg/mL))	4 (≈ 7.29 µM)	6.5 (≈ 11.8 µM)	> 20	> 20	> 20	2.29 (≈ 4.17 µM)	2.5 (≈ 4.56 µM)	2.5 (≈ 4.56 µM)	> 20	> 20	> 20	5.81 (≈ 10.6 µM)	> 20	10 (≈ 18.2 µM)	20 (≈ 36.4 µM)	14.9 (≈ 27.2 µM)	> 20	MIC [10]: > 20 µg/mL
CCCCCOc1c(OC)cc(NC(C)CCCNC(=O)C(N)Cc2cc3ccccc3[nH]2)c2nc(C(C)(C)C)ccc12 (stereo not drawn) [compound 98, 2-Amino-N-(4-(2-tert-butyl-6-methoxy-5-(pentyloxy)quinolin-8-ylamino)pentyl)-3-(1H-indol-2-yl)propanamide]	> 4.76	> 4.76	NC (NC, not cytotoxic up to 4760 ng/mL (4.76 μg/mL))	1.81 (≈ 3.08 µM)	2.93 (≈ 4.98 µM)	18.8 (≈ 31.9 µM)	> 20	> 20	1.21 (≈ 2.06 µM)	2.5 (≈ 4.25 µM)	2.5 (≈ 4.25 µM)	> 20	> 20	> 20	1.95 (≈ 3.32 µM)	10 (≈ 17 µM)	5 (≈ 8.51 µM)	5 (≈ 8.51 µM)	8.47 (≈ 14.4 µM)	20 (≈ 34 µM)	MIC [10]: 10 µg/mL (≈ 17 µM)
